Entries after “also recorded” stand apart in the source; their conditions may differ.
Columns and labels:
AlinCSP4 [1] = target: T1, AlinCSP4 (Adelphocoris lineolatus, UniProt K9J9S0); test: Fluorescence competitive binding assay with 1-NPN as probe, recombinant AlinCSP4; conditions: for binding to AlinCSP4 (in words): competitive binding with 1-NPN
T1 sequence (K9J9S0 20-127): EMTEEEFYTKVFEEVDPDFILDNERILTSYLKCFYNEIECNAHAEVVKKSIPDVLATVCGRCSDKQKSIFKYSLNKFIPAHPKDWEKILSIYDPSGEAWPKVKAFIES
How it was run: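 Refolded, His-tag-cleaved recombinant protein at 2 μM and 1-NPN at 2 μM in Tris-HCl pH 7.4 were titrated with 1 mM competitor stock to 2–30 μM final, at 25°C. Excitation was 337 nm, with emission read at 390–460 nm. IC50 is the competitor level that halves 1-NPN fluorescence, and Ki = IC50/(1+[1-NPN]/K1-NPN). IC50 <20 μM was taken as good binding; Ki was not calculated when IC50 >30 μM.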

[2] = tested on: antennae of female and male adults of A. lineolatus; conditions: exceptions at 10% level; cited from earlier work
[3] = tested on: antennae of female and male adults of A. lineolatus; test: Electroantennogram; parameters: species or system Adelphocoris lineolatus; conditions: 0.01%, 0.1%, 1%, 10% v/v, normalized to 10% 3-hexanone
How it was run: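 Antennae were excised from newly emerged lab-reared adults (green beans and 10% honey, 14L:10D, 29±1°C) and mounted between two electrodes with electrode gel. A 10 μL aliquot per dose was delivered in an air stream of 10 ml/sec, and signals were recorded for 5 s from 1 s before the stimulus. Paraffin oil served as control. Six antennae per sex were tested per compound, given as normalized mean ± SE and compared by one-way ANOVA (α=0.05).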

AlinCSP6 = target: T2, AlinCSP6 (Adelphocoris lineolatus, UniProt K9J9R7); test: Binding of fluorescent probe 1-NPN to recombinant AlinCSP6
T2 sequence (K9J9R7 20-132): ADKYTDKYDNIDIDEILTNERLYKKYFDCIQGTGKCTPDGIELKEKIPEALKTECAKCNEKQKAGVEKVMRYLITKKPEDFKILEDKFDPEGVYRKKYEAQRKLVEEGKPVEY
How it was run: (§1)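 Recombinant mature protein (E. coli BL21(DE3), pET30a(+)) was refolded from inclusion bodies, purified by two rounds of Ni affinity, and had the His-tag removed with enterokinase. 2 μM protein in 50 mM Tris-HCl pH 7.4 was titrated with 1 mM 1-NPN in methanol (stock) to 1–16 μM final, at 25°C. Excitation was 337 nm; emission peak was read at 390–460 nm. Analysis assumed 1:1 stoichiometry with fully active protein, using a Scatchard plot.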

AlinCSP4 [4] = target: T1, AlinCSP4; test: Binding of fluorescent probe 1-NPN to recombinant AlinCSP4
How it was run: as §1

AlinCSP5 = target: T3, AlinCSP5 (Adelphocoris lineolatus, UniProt K9J9X7); test: Binding of fluorescent probe 1-NPN to recombinant AlinCSP5
T3 sequence (K9J9X7 22-127): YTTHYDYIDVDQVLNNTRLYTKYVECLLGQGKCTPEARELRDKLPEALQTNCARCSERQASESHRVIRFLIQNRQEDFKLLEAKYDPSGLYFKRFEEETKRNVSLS
How it was run: as §1

[5] = tested on: female adults of A. lineolatus; conditions: plant volatile emitted by Bt cotton plants; cited from earlier work
AlinCSP1 = conditions: cited from earlier work

Molecule	IC50 (AlinCSP4 [1])	also measured
C=CC(C)(O)CCC=C(C)CCC=C(C)C (mixture of isomers) [Nerolidol]	2 ± 0.17 µM	EAG response of terpenoids (in words) [2]: good EAG responses
Cc1ccc(C=O)cc1C [3,4-Dimethyl-benzaldehyde]	10.6 ± 0.75 µM	–
CC(=O)CCC=C(C)C [6-Methyl-5-hepten-2-one]	20.2 ± 2.62 µM	–
CC(=O)c1ccccc1 [Acetophenone]	27.5 ± 1.73 µM	–
O=Cc1ccccc1 [Benzaldehyde]	14.3 ± 1.86 µM	–
CCCCOC(=O)CCC [Butyl butyrate]	21.1 ± 0.51 µM	–
CCCC(=O)OCC [Ethyl butyrate]	9.81 ± 1.55 µM	–
CCCCCCC=O [Heptanal]	11.4 ± 0.47 µM	–
CCCCCC=O [Hexanal]	10.5 ± 2.11 µM	–
CCCCCCOC(=O)CCC [Hexyl butyrate]	9.22 ± 1.77 µM	EAG response (in words) [3]: more sensitive EAG responses
CCCCCCOC(=O)CCCCC [Hexyl hexanoate]	2.36 ± 0.21 µM	–
c1ccc2[nH]ccc2c1 [Indole]	23.3 ± 1.6 µM	–
CCCCCCO [Ligand 1-Hexanol, 1-Hexanol]	12.5 ± 0.88 µM	–
c1ccc(Nc2cccc3ccccc23)cc1 [Ligand 1-NPN, N-phenyl-1-naphthylamine]	–	Kd (AlinCSP6): 8.3 ± 1.8 µM; Kd (AlinCSP4 [4]): 2.8 ± 0.4 µM; Kd (AlinCSP5): 4.2 ± 0.5 µM
CCCCCC(C)=O [Ligand 2-Heptanone, 2-Heptanone]	27.3 ± 0.6 µM	–
CCCCC(C)O (stereo not drawn) [Ligand 2-Hexanol, 2-Hexanol]	9.63 ± 0.3 µM	–
CCCCC(C)=O [Ligand 2-Hexanone, 2-Hexanone]	25.7 ± 0.53 µM	–
CCCCCCC(C)=O [Ligand 2-Octanone, 2-Octanone]	25.2 ± 2.39 µM	–

Molecule	IC50 (AlinCSP4 [1])	also measured
CCCC(=O)CC [Ligand 3-Hexanone, 3-Hexanone]	24.2 ± 0.84 µM	attraction of female adults (in words) [5]: strongly attract
C=C(C)[C@H]1CC=C(C)CC1 [Limonene]	–	binding to AlinCSP4 (in words) (AlinCSP4 [1]): no binding; EAG response of terpenoids (in words) [2]: good EAG responses
COC(=O)c1ccccc1O [Methyl salicylate]	12.7 ± 2.01 µM	–
C=CC(=C)CCC=C(C)C [Myrcene]	20.1 ± 0.81 µM	–
CCCCCCCCC=O [Nonanal]	13 ± 1.43 µM	–
CCCCCCCCCOC(C)=O [Nonyl acetate]	5.83 ± 0.44 µM	–
CCCCCCCC=O [Octanal]	10.9 ± 0.86 µM	–
CCCCCCCCCCC [Undecane]	7.13 ± 1.29 µM	–
CC/C=C\CCO [cis-3-Hexen-1-ol]	21.7 ± 0.88 µM	–
CC/C=C\CCOC(C)=O [cis-3-hexenyl acetate]	> 30 µM	binding to AlinCSP4 (in words) (AlinCSP4 [1]): no binding; also recorded: no or very weak binding; binding affinity to AlinCSP1 (in words) (AlinCSP1): very good binding affinity
CCC/C=C/C=O [trans-2-Hexenal]	16.3 ± 0.51 µM	–
CCC/C=C/COC(=O)CCC [trans-2-hexenyl butyrate]	11 ± 2.09 µM	EAG response (in words) [3]: more sensitive EAG responses
C=C/C(C)=C/CC=C(C)C [trans-β-Ocimene, trans -β-Ocimene]	–	binding to AlinCSP4 (in words) (AlinCSP4 [1]): no binding
CC1=CC[C@H](C(C)C)C=C1 [α-Phellandrene]	> 30 µM	binding to AlinCSP4 (in words) (AlinCSP4 [1]): no binding; EAG response of terpenoids (in words) [2]: good EAG responses
C=C1CC/C=C(\C)CC[C@@H]2[C@@H]1CC2(C)C [β-Caryophyllene]	2.26 ± 0.26 µM	–
CC(=O)/C=C/C1=C(C)CCCC1(C)C [β-Ionone]	10.1 ± 1.24 µM	–
C=C1CCC2CC1C2(C)C (stereo not drawn) [β-Pinene]	> 30 µM	binding to AlinCSP4 (in words) (AlinCSP4 [1]): no binding
(+)-α-Pinene	–	binding to AlinCSP4 (in words) (AlinCSP4 [1]): no binding
